Results from ChEMBL document CHEMBL1136801, “Cyclopropane-containing polyamine analogues are efficient growth inhibitors of a human prostate tumor xenograft in nude mice” (J Med Chem, 2003).

Columns and labels:
DU-145 = test: Growth inhibitory effect was assessed against the human prostate tumor cell line Du-145 using MTT assay; type: functional; conditions: read-out: ID50 (the source's name)
Summary of the method: (§1)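 Cells seeded at 500 per well and incubated overnight at 37 °C in humidified 95% air/5% CO2, then exposed to serially diluted drug for 6 days, each concentration in quadruplicate, with buffer controls. MTT (5 mg/mL solution) added for 4 h at 37 °C; lysed overnight at 37 °C in SDS/DMF buffer, pH 4.8; absorbance at 570 nm. ID50 is the concentration giving 50% growth inhibition.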

PC-3 = test: Growth inhibitory effect was assessed against the human prostate tumor cell line PC-3 using MTT assay; type: functional; conditions: read-out: ID50 (the source's name); summary of the method: as §1
DuPro = test: Growth inhibitory effect was assessed against the human prostate tumor cell line DuPro using MTT assay; type: functional; conditions: read-out: ID50 (the source's name); summary of the method: as §1
Mus musculus [1] = test: Toxicity studies on male athymic NCr-nu mice administered ip daily for 5 consecutive days then rested for 10 days, and a second cycle of treatment also followed the q1d x 5 schedule; Two treatment-related deaths out of three animals; type: organism-based; conditions: in vivo, 240 h
Mus musculus [2] = test: (§2) Toxicity studies on male athymic NCr-nu mice administered ip daily for 5 consecutive days then rested for 10 days, and a second cycle of treatment also followed the q1d x 5 schedule; type: organism-based; conditions: in vivo, 240 h
Mus musculus [3] = test: Toxicity studies on male athymic NCr-nu mice administered ip daily for 5 consecutive days then rested for 10 days, and a second cycle of treatment also followed the q1d x 5 schedule; Death of all treated mice; type: organism-based; conditions: in vivo, 240 h
[4] = as §2; type: organism-based; conditions: mouse, in vivo, read-out: Lethality
Mus musculus [5] = test: Toxicity studies on male athymic NCr-nu mice administered ip daily for 5 consecutive days then rested for 10 days, and a second cycle of treatment also followed the q1d x 5 schedule; Death of all three mice; type: organism-based; conditions: in vivo, 240 h

SMILES | IC50 (DU-145) [µM] | IC50 (PC-3) [µM] | IC50 (DuPro) [µM] | Lethal dose (Mus musculus [1]) [mg/kg] | Lethal dose (Mus musculus [2]) [mg/kg] | Lethal dose (Mus musculus [3]) [mg/kg] | mortality at 240 h [4] [%] | Lethal dose (Mus musculus [5]) [mg/kg]
CCNCCCCNCC1CC1CNCCCCNCC1CC1CNCCCCNCC.Cl (stereo not given) | 0.12 | > 31.2 | 0.38 | 25 |  |  |  | 
CCNCCCCNCC1CC1CNCCCCNCCCCNCC1CC1CNCCCCNCCCCNCC1CC1CNCCCCNCC.Cl (stereo not given) | 0.22 | 0.3 | 0.2 |  | 25 |  |  | 
CCNCC1CC1CNCC1CC1CNCC1CC1CNCC.Cl (stereo not given) | 0.08 | > 31.5 | 0.63 |  |  | 75 |  | 
CCNCCCCNCCCCNCCCCNCCCCNCC1CC1CNCCCCNCCCCNCCCCNCCCCNCC (stereo not given) | 0.2 | 0.4 | 0.34 |  |  |  | 100 | 
CCNCC1CC1CNCCCCNCC1CC1CNCC.Cl (stereo not given) | 0.06 | > 31.2 | 0.26 |  |  |  |  | 75
